Measured values from different studies.
Lines come from different studies, so protocols differ.
IKBKB: Inhibitor of nuclear factor kappa-B kinase subunit beta (IKBKB, Homo sapiens, UniProt O14920)
AChE: AChE (Phlebotomus papatasi, UniProt M1F887)
HTR1A: 5-hydroxytryptamine receptor 1A (HTR1A, Homo sapiens, UniProt P08908)
M-phase phosphoprotein 8 chromodomain: M-phase phosphoprotein 8, chromodomain (Homo sapiens, UniProt Q99549)

COCCOCOc1cc(OCc2ccc(Br)cc2)c(C(=O)/C=C/c2ccc(C(=O)O)cc2)cc1C12CC3CC(CC(C3)C1)C2
IC50 (IKBKB; enzyme activity; inhibitor; TR-FRET): 2730 nM

C=C(C)[C@@H]1CCC(C)=C[C@H]1c1c(O)cc(CCCCC)cc1O
IC50 (G-protein coupled receptor 52 (GPR52, Homo sapiens, UniProt Q9Y2T5); cAMP; antagonist): 2450 nM

CNC(=O)Oc1cccc2c1OC(C)(C)C2
IC50 (AChE; enzyme activity; inhibitor): 8 nM

CCCCCNC(=N)N/N=C/c1c[nH]c2ccc(OC)cc12
IC50 (HTR1A; calcium signal; antagonist): 870 nM

CCN(CCCC[C@H](NC(=O)[C@H](Cc1ccccc1)NC(=O)[C@H](C)NC(=O)[C@H](Cc1ccccc1)NC(=O)c1cccnc1)C(=O)N[C@@H](CO)C(N)=O)C(C)C
IC50 (M-phase phosphoprotein 8 chromodomain; cell-free assay; TR-FRET): 550 nM

CCOP(=O)(OCC)Oc1ccc2c(C)c(Cl)c(=O)oc2c1
IC50 (AChE; enzyme activity; inhibitor): 430 nM

COCCOCOc1cc(OCc2cc(F)cc(F)c2)c(C(=O)/C=C/c2ccc(C(=O)O)cc2)cc1C12CC3CC(CC(C3)C1)C2
IC50 (IKBKB; enzyme activity; inhibitor; TR-FRET): 1830 nM

CC(CCc1ccccc1)NC(C)C(O)c1ccc(O)cc1 (centres unmarked)
IC50 (HTR1A; ligand displacement; radioligand): 3380 nM

CNC(=O)Oc1cccc2ccccc12
IC50 (AChE; enzyme activity; inhibitor): 167 nM

CCN(CCCC[C@H](NC(=O)[C@H](CC(C)C)NC(=O)[C@H](C)NC(=O)[C@H](Cc1ccccc1)NC(=O)c1ccc(N)c(Br)c1)C(=O)N[C@@H](CO)C(N)=O)C(C)C
IC50 (M-phase phosphoprotein 8 chromodomain; cell-free assay; TR-FRET): 400 nM

COc1ncccc1-c1cnn2ccc(N3CCN(C(=O)OC(C)C)CC3)nc12
IC50 (Alpha-2C adrenergic receptor (ADRA2C, Homo sapiens, UniProt P18825); cell-free assay): > 30000 nM

CCN(CCCC[C@H](NC(=O)[C@H](CC(C)C)NC(=O)[C@H](C)NC(=O)[C@H](Cc1ccccc1)NC(=O)c1ccc(NC)cc1)C(=O)N[C@@H](CO)C(N)=O)C(C)C
IC50 (M-phase phosphoprotein 8 chromodomain; cell-free assay; TR-FRET): 4400 nM

O=C(CCCc1ccc(N(CCCl)CCCl)cc1)NCCC1CCN(CCOc2ccc(Oc3c(-c4ccc(O)cc4)sc4cc(O)ccc34)cc2)CC1
IC50 (Estrogen receptor (ESR1, Homo sapiens, UniProt P03372); ligand displacement; radioligand): 37 nM

CCN(CCCC[C@H](NC(=O)[C@H](CC(C)C)NC(=O)[C@H](C)NC(=O)[C@H](Cc1ccccc1)NC(=O)c1cccnc1)C(=O)N[C@@H](CO)C(N)=O)C(C)C
IC50 (M-phase phosphoprotein 8 chromodomain; cell-free assay; TR-FRET): 2200 nM

CNC(=O)Oc1cccc2c1OC(C)(C)O2
IC50 (AChE; enzyme activity; inhibitor): 15 nM

CCN(CCCC[C@H](NC(=O)[C@H](CC(C)C)NC(=O)[C@H](C)NC(=O)[C@H](Cc1ccccc1)NC(=O)c1ccc(N)cc1)C(=O)N[C@@H](CO)C(N)=O)C(C)C
IC50 (M-phase phosphoprotein 8 chromodomain; cell-free assay; TR-FRET): 1800 nM

O=c1c2ccccc2[se]n1-c1ccccc1
IC50 (Leucine-rich repeat serine/threonine-protein kinase 2 (LRRK2, Homo sapiens, UniProt Q5S007); enzyme activity; inhibitor; radiometric): 2000 nM
